From article PMC6431256 (Biochemistry, 2018) come the findings set out here.

This experiment deals with full-length Pin1 (Pin1FL) (Homo sapiens, UniProt Q13526). Briefly: NMR 15N-1H HSQC titration, binding to full-length Pin1. An outline of the steps:
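15N-labeled Pin1FL and Pin1WW were expressed separately in M9 medium with 15NH4Cl, induced with 1 mM IPTG at OD600 0.5 for 4 h, and purified by Ni affinity and gel filtration (20 mM HEPES pH 7.5, 50 mM NaCl, 5 mM EDTA; Pin1FL with 1 mM TCEP). Unlabeled phosphopeptides (dialyzed into matching buffer) were titrated at 0–637 µM into 100 µM protein. 1H-15N HSQC spectra were recorded at 25 °C and 600 MHz. Apparent KD was fitted from chemical shift changes, with 15N weighted 0.17.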

Chain of full-length Pin1 (Pin1FL) (Q13526 whole entry): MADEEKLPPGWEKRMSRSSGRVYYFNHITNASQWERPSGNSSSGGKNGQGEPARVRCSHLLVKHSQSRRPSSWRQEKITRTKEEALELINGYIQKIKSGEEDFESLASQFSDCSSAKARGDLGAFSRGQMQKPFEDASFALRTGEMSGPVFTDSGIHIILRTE

Take KVAKpSPKKAKAW [H1.5]: for the setting “Pin1FL and Pin1WW, in words”, the “interaction strength with Pin1 among H1 peptides” value is given as “fairly low affinity”. Besides, the “apparent affinity for full-length Pin1 relative to WW domain” value (compared with Pin1WW) is “decrease”.
